Assay results published in publication PMC10092897 (Chemistry (Weinheim an Der Bergstrasse, Germany), 2022).
Like-named read-outs stand apart in the source and are kept apart here. One block for each molecule: values may come before it.

What was measured:
CYP199A4 [1] = biological target: T1, CYP199A4 (Rhodopseudomonas palustris, UniProt Q2IU02); experiment: Dissociation constant determination by UV-vis binding titration
T1 sequence (Q2IU02 1-410): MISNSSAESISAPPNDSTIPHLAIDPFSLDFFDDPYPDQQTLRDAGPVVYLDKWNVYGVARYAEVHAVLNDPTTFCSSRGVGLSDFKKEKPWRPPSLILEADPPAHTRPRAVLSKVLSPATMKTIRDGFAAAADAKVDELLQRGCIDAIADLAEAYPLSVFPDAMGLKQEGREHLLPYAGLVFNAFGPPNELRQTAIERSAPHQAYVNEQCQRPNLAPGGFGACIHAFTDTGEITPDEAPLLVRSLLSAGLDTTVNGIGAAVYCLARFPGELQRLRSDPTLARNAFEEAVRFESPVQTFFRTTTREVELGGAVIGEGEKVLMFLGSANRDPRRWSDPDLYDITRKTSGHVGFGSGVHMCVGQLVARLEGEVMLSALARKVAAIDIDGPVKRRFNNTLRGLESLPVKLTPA
Procedure, shortened: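 UV-vis titration at 30 °C: enzyme diluted to 0.5–2.0 μM in 50 mM Tris, pH 7.4. Substrate was added from 1, 10 or 100 mM stocks in ethanol or DMSO. Soret peak-to-trough absorbance difference was recorded over 700–250 nm. Kd came from fitting ΔA against total substrate concentration to the tight-binding quadratic equation.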

CYP199A4 [2] = biological target: T1, CYP199A4; experiment: Spin state determination by UV-vis spectroscopy; format: binding; conditions: WT CYP199A4, 50 mM Tris, pH 7.4
CYP199A4 [3] = biological target: T1, CYP199A4; experiment: In vitro NADH turnover assay and metabolite analysis; format: biochemical; conditions: for PFR (product formation rate): WT CYP199A4 0.5 μM, 50 mM Tris, pH 7.4
F298V mutant of CYP199A4 [4] = experiment: Spin state determination by UV-vis spectroscopy, F298V mutant; format: binding, Rhodopseudomonas palustris
Procedure, shortened: (§1)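 Mutant was produced and purified as for WT. UV-vis spectra of the substrate-treated enzyme were recorded at 30 °C. The percentage low-to-high-spin shift of the ferric heme was estimated to about ±5%.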

F182L mutant of CYP199A4 [5] = experiment: Spin state determination by UV-vis spectroscopy, F182L variant; format: binding, Rhodopseudomonas palustris
Procedure, shortened: as §1

F298V mutant of CYP199A4 [6] = experiment: In vitro NADH turnover assay and metabolite analysis, F298V mutant; format: biochemical, Rhodopseudomonas palustris
Procedure, shortened: (§2)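 Mutant was expressed and purified as for WT, with glycerol removed by gel filtration. NADH was added to ~320 μM, then substrate at 1 mM final. NADH oxidation was followed at A340 (ε 6.22 mM⁻¹cm⁻¹). Values are mean ± S.D., n ≥ 3.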

CYP199A4 [7] = biological target: T1, CYP199A4; conditions: WT CYP199A4; cited from earlier work
CYP199A4 [8] = biological target: T1, CYP199A4; conditions: WT CYP199A4, cited from earlier work
CYP199A4 [9] = biological target: T1, CYP199A4; conditions: WT CYP199A4, cited from earlier work; remark: listed apart in the source
F182L mutant of CYP199A4 [10] = experiment: In vitro NADH turnover assay and metabolite analysis, F182L mutant; format: biochemical, Rhodopseudomonas palustris
Procedure, shortened: as §2

SMILES: COc1cccc(-c2ccc(C(=O)O)cc2)c1 [4‐(3′‐methoxyphenyl)BA, 4‐(3′‐methoxyphenyl)benzoic acid]
Kd (CYP199A4 [1]): 0.6 ± 0.1 µM
HS [%] (shift from low-spin to high-spin ferric heme) (CYP199A4 [2]): ≥95%
HS [%] (shift from low-spin to high-spin ferric heme) (CYP199A4 [2]; listed as 4‐(3′‐Methoxyphenyl)benzoic acid): ≥ 95%

SMILES: O=C(O)c1ccc(C2CCCCC2)cc1 [4‐cyclohexylBA, 4‐cyclohexylbenzoic acid]
High-spin species (F298V mutant of CYP199A4 [4]): ≥ 85%
High-spin species (F182L mutant of CYP199A4 [5]): 90%
Coupling efficiency (F298V mutant of CYP199A4 [6]; F298V mutant): 31±9%
NADH oxidation rate (F298V mutant of CYP199A4 [6]; F298V mutant): 162 ± 55 min⁻¹
Product selectivity: 4-(1-hydroxycyclohexyl)benzoic acid (benzylic hydroxylation) (F298V mutant of CYP199A4 [6]; F298V variant): 34%
Kd (CYP199A4 [7]): 450 ± 50 nM
Product selectivity: 4-(1-hydroxycyclohexyl)benzoic acid (benzylic hydroxylation) (CYP199A4 [3]; WT CYP199A4): 24%
Coupling (CYP199A4 [8]): 33±2%
NADH oxidation rate (CYP199A4 [8]): 169 ± 11 min⁻¹
PFR (product formation rate) (CYP199A4 [8]): 52 ± 6 min⁻¹
HS [%] (CYP199A4 [9]): ≥95%

SMILES: COc1ccc(C(=O)O)cc1 [4‐methoxyBA, 4‐methoxybenzoic acid]
Coupling (CYP199A4 [8]; ref 8c): 91±10%
NADH oxidation rate (CYP199A4 [8]; ref 8c): 1340 ± 30 min⁻¹
PFR (product formation rate) (CYP199A4 [8]; ref 8c): 1220 ± 120 min⁻¹
HS [%] (CYP199A4 [9]; ref 8c): ≥95%

SMILES: O=C(O)c1ccc(-c2ccccc2)cc1 [4‐phenylBA, 4‐phenylbenzoic acid]
Coupling efficiency (F182L mutant of CYP199A4 [10]): 30%
NADH oxidation rate (F182L mutant of CYP199A4 [10]): 75 ± 0.3 min⁻¹
Proportion of 4-(3′-hydroxyphenyl)benzoic acid among metabolites (F182L mutant of CYP199A4 [10]; RT 16.2 min): 9%
High-spin species (F298V mutant of CYP199A4 [4]): ≥ 85%
High-spin species (F182L mutant of CYP199A4 [5]): ~10%
NADH oxidation rate (F298V mutant of CYP199A4 [6]; F298V mutant): 1030 ± 90 min⁻¹
Oxidation by the F298V mutant (in words) (F298V mutant of CYP199A4 [6]; F298V mutant): unable to oxidise
Kd (CYP199A4 [7]): 1700 ± 100 nM
NADH oxidation rate (CYP199A4 [8]): 902 ± 34 min⁻¹
HS [%] (CYP199A4 [9]): 90%

SMILES: CC(C)(C)c1ccc(C(=O)O)cc1 [4‐tert‐butylBA, 4‐tert‐butylbenzoic acid]
Kd (CYP199A4 [7]): 39000 ± 2000 nM
Coupling (CYP199A4 [8]): 100±13%
NADH oxidation rate (CYP199A4 [8]): 227 ± 4 min⁻¹
PFR (product formation rate) (CYP199A4 [8]): 227 ± 32 min⁻¹
HS [%] (CYP199A4 [9]): ≥95%

The remaining lines, values ahead:

Coupling (percentage of NADH utilised for formation of oxidation products) (CYP199A4 [3]; WT CYP199A4): ≤ 1%
Kd (CYP199A4 [1]): 100 ± 10 µM
HS [%] (shift from low-spin to high-spin ferric heme) (CYP199A4 [2]): ~10%
SMILES: COc1ccc(-c2ccc(C(=O)O)cc2)cc1 [4‐(4′‐methoxyphenyl)BA, 4‐(4′‐methoxyphenyl)benzoic acid]

Kd (CYP199A4 [1]): 2.3 ± 0.4 µM
HS [%] (shift from low-spin to high-spin ferric heme) (CYP199A4 [2]): type II^[c]
HS [%] (shift from low-spin to high-spin ferric heme) (CYP199A4 [2]; listed as 4‐benzoylbenzoic acid): type II
SMILES: O=C(O)c1ccc(C(=O)c2ccccc2)cc1 [4‐benzoylBA, 4‐benzoylbenzoic acid]

Coupling (percentage of NADH utilised for formation of oxidation products) (CYP199A4 [3]; WT CYP199A4): 95±11%
PFR (product formation rate) (CYP199A4 [3]): 522 ± 61 min⁻¹
PFR (product formation rate) (CYP199A4 [3]; listed as 4‐Benzylbenzoic acid): 522 min⁻¹
Kd (CYP199A4 [1]): 5.2 ± 0.25 µM
HS [%] (shift from low-spin to high-spin ferric heme) (CYP199A4 [2]): 90%
SMILES: O=C(O)c1ccc(Cc2ccccc2)cc1 [4‐benzylBA, 4‐benzylbenzoic acid]
